# Bioassay records deposited in PubChem by The Scripps Research Institute Molecular Screening Center.
# OX1R antag-1 – antagonists of human orexin 1 receptor (OX1R); O43613; OX1R-expressing cells, FRET antagonist read-out; inhibition, % at 6.6 µM; 1.8% of 330,000 active; AID 485270; in the data active = inhibition mostly above about 38%, no sharp cut-off; inactive = mostly below about 40%;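 also: 0% = agonist challenge alone and 100% = reference antagonist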
# OX1R antag-2 – antagonists of human orexin 1 receptor. CHO/OX1R cells, Fluo-8 calcium fluorescence, orexin A. 0.43% of 330,000 active. inhibition, % at 5 µM. O43613;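 active = inhibition above its plate's threshold, mean inhibition of all tested compounds on the plate plus 3 SD, cut at about 37% in these data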;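 also: 0% = orexin A challenge wells and 100% = SB-334867-A antagonist wells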
# CHO parental Ca – counter-screen for OX1R antagonists: effect in parental CHO cells | parental CHO-K1, ATP-induced calcium, Fluo-8 fluorescence | inhibition, % at 5.6 µM | 0.63% of 330,000 active | AID 463079;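 active = inhibition above that plate's mean sample inhibition plus 3 SD, cut at about 26% in these data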;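 also: 0% = ATP-challenged DMSO wells and 100% = DMSO wells without ATP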
#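 Assay system: untransfected parental CHO cell line. Also added: ATP agonist challenge. Dosing: one dose, 5.6 µM nominal. Measured by: Fluo-8 fluorescence. Read-out: % inhibition. Benchmarks: ATP wells versus no-ATP DMSO wells. Repeats: no replicates.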
# TAAR1 agonist – agonists of human TAAR1; Q96RJ0; CHO RD-HGA16 TAAR1, Fluo-8 calcium fluorescence; vehicle wells 0%, saturating PEA agonist 100%; activation, % at 3 µM; 0.99% of 360,000 active; AID 624467;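 active = activation above the mean activation of all test compounds in the run plus 3 SD, cut at about 38% in these data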
# Target sequence (Q96RJ0 whole entry, looked up): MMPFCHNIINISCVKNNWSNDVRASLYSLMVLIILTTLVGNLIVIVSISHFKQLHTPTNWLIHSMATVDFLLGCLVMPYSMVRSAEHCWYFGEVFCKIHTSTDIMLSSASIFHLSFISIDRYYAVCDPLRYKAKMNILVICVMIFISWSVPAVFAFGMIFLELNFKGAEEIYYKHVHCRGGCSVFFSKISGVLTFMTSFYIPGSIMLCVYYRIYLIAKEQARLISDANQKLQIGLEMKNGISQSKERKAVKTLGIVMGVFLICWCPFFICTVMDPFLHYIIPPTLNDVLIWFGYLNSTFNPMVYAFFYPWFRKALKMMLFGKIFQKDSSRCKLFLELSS
#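 Signal – calcium-sensitive Fluo-8 signal, excitation 470-495, emission 515-575 nm · System – RD-HGA16 (CHO) cells co-expressing Gα16 and hTAAR1 · Incubation – 17-24 h seeding, 75 min 37 °C dye, 30 min RT · Compound dosing – 3 µM single concentration · Repeats – no replicates (n 1)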
# GPR7 antag – human neuropeptides B/W receptor 1 antagonism; 1.1% of 290,000 active; AID 1861; inhibition, % at 4.4 µM; GPR7-expressing cells, fluorescence antagonist assay; in the data active = inhibition above about 16%, passing the limit was not always enough;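 also: cells stimulated with the agonist NPW; 0% = agonist with vehicle and 100% = vehicle without agonist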
# TAAR1 antagonist – human TAAR1 antagonism; CHO RD-HGA16 TAAR1, Fluo-8 calcium fluorescence, antagonist; inhibition, % at 3 µM; 1.5% of 360,000 active; AID 624466;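 active = inhibition above a per-plate cutoff, the mean inhibition of test compounds on that plate plus 3 SD, cut at about 49% in these data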;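 also: 0% = DMSO plus EC80 beta-PEA response and 100% = DMSO alone without agonist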
#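 Test system: hTAAR1-expressing CHO RD-HGA16 cells, Gα16-coupled; Probe or stimulus: EC80 β-phenethylamine stimulus; Compound dosing: single nominal final test compound concentration of 3 µM; Timing: 140 s kinetic read after compound, 140 s after agonist; Signal: Fluo-8 calcium-sensitive fluorescence; Measure: % inhibition of agonist calcium response; Controls: DMSO and EC80 PEA controls.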
# TAAR1 ag conf – confirmation of human TAAR1 agonists; shares compounds with TAAR1 agonist; CHO RD-HGA16 TAAR1, Fluo-8 calcium fluorescence; scaled: DMSO 0%, maximal phenethylamine 100%; activation, % at 3 µM; 82% of 2,400 active;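 active = activation above a cutoff set at the run's mean compound activation plus 3 SD, cut at about 39% in these data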
# Ga16 ag counter – nonselective agonism, TAAR1 counter-screen; shares compounds with TAAR1 agonist; CHO-Ga16 parental, Fluo-8 calcium fluorescence; normalized to maximal ATP response, DMSO zero; activation, % at 3 µM; 50% of 2,400 active; AID 651787;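 active = activation above the run cutoff, the mean activation over all tested wells plus 3 SD, cut at about 12% in these data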;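 also: 0% = DMSO wells and 100% = maximal ATP response on the peak over basal ratio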
# TAAR1 desens – counter-screen for human TAAR1 agonists: agonists that desensitize TAAR1; inhibition, % at 3 µM; shares compounds with TAAR1 agonist; AID 651951; 46% of 2,400 active; CHO RD-HGA16 hTAAR1, Fluo-8 calcium, beta-PEA response inhibition;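 active = inhibition above the run cutoff, the mean inhibition of all test compounds plus 3 SD, cut at about 49% in these data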;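 also: beta-PEA stimulus applied at its EC80; loss of beta-PEA calcium signal after compound pretreatment read as receptor desensitization; 0% = DMSO with beta-PEA at EC80 and 100% = DMSO alone without agonist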
# Ga16 antag count – nonselective Ga16 antagonist in TAAR1 agonist counter-screen; CHO-Ga16 ATP-induced calcium, Fluo-8 fluorescence; AID 651952; 39% of 2,400 active; inhibition, % at 3 µM; shares compounds with TAAR1 agonist;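 active = inhibition above the plate's mean compound inhibition plus 3 SD, computed per plate, cut at about 22% in these data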;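 also: 0% = EC80 ATP with DMSO and 100% = DMSO wells without ATP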
# An asterisk follows results filed as active; · = no result shown. Most compounds without a hit are left out; they make up all but 4.6% or so of the library.
SMILES,OX1R antag-1,OX1R antag-2,CHO parental Ca,TAAR1 agonist,GPR7 antag,TAAR1 antagonist,TAAR1 ag conf,Ga16 ag counter,TAAR1 desens,Ga16 antag count
CC(=O)Nc1cc(C(=O)OCC(=O)c2ccc(Cl)cc2Cl)ccc1C,0,-20,-10,13,3,10,·,·,·,·
O=C1NCCN(Cc2ccc(Cl)c(F)c2)C1CC(=O)N1CCc2ccccc2C1 (stereo not drawn),0,-16,-14,60*,-5,11,92*,1,46,5
CC(C)C(c1nnnn1Cc1ccc(F)cc1)N1CCN(C2CCCC2)CC1 (stereo not drawn),8,-26,2,1,-4,-19,·,·,·,·
COc1nc(Cl)cn(-c2ccc(C)cc2)c1=O,19,-7,-2,-3,1,4,·,·,·,·
COc1cccc(NC(=O)C2CC(=O)N/C(=N/NC(=O)c3ccc(C)cc3)S2)c1 (stereo not drawn),3,0,-7,5,1,-52,·,·,·,·
O=C(c1nc2ncccn2n1)N1CCc2ccccc2C1,7,0,-10,51*,-12,21,71*,0,28,6
CN(c1cccc(NC(=O)Nc2cccc(Cl)c2)c1)S(C)(=O)=O,98*,72*,73*,43*,10,19,37,9,32,29*
CCOC(=O)C1=C(COC(=O)COc2ccc(C#N)cc2)NC(=O)NC1C (stereo not drawn),15,1,7,2,-6,-19,·,·,·,·
CC(=O)N(CCc1ccccc1C)Cc1cc2cc3c(cc2[nH]c1=O)OCO3,21,-5,-8,2,-2,-4,·,·,·,·
COC(=O)[C@]1(Cc2ccccc2)N[C@H](CN(C)C(=O)C2CCCCC2)[C@@H]2C(=O)N(Cc3ccccc3)C(=O)[C@@H]21,12,-7,-24,3,·,-14,·,·,·,·
CCCCN(C(=O)NC(=O)Nc1cccc(C)c1C)S(C)(=O)=O,8,4,5,70*,17,25,58*,19*,18,10
CC1=C(C)CS(=O)N(S(=O)(=O)c2ccccc2)C1 (stereo not drawn),19,-8,-13,73*,3,9,68*,33*,23,21
Cc1ccc(NC(=O)CSc2ncn[nH]2)c([N+](=O)[O-])c1,16,1,-10,0,·,8,·,·,·,·
COc1ccc2oc(C(=O)OCC(=O)NCc3ccccc3OC)c(C)c2c1,11,-4,56*,70*,·,91*,23,5,52*,15
Cc1ccc(CNc2ncnc(N)c2[N+](=O)[O-])cc1,32,-14,-12,-1,-10,-35,·,·,·,·
CC(NCC(=O)Nc1ccccc1C(=O)NC1CC1)c1ccco1 (stereo not drawn),·,·,·,2,·,-14,·,·,·,·
O=C(O)/C=C/C(=O)NCCc1cccc(Cl)c1,9,-5,-8,69*,-8,76*,93*,8,96*,6
O=C(Nc1ccc2c(c1)OCCO2)C(C1CC1)n1c(=O)c(-c2cc3ccccc3[nH]2)nc2ccccc21 (stereo not drawn),·,·,·,1,·,-7,·,·,·,·
Cc1c(Cl)cccc1NC(=S)N1CCc2ccccc2C1,5,-14,-7,74*,15,43,69*,0,30,7
CCOC(=O)c1c(C)[nH]c(C)c1S(=O)(=O)NCCc1sccc1C,26,-27,-26,54*,2,24,27,1,42,8
COc1ccc(NC(=O)C2CC(=O)OC2c2ccccc2)cc1 (stereo not drawn),1,-10,-3,51*,-5,-7,2,1,3,12
CC(C)N1CCN(Cc2coc3ccccc3c2=O)CC1CCO (stereo not drawn),20,-10,-12,2,1,3,·,·,·,·
Cc1cc(C(=O)CN2C(=O)NC(C)(c3ccc(F)c(F)c3)C2=O)c(C)n1C1CC1 (stereo not drawn),·,·,·,68*,·,48,84*,30*,39,16
Cc1ccc(S(=O)(=O)N2CCN(C(=S)NCCc3ccccc3)CC2)cc1,5,-24,-10,7,-5,6,·,·,·,·
O=c1c2ccc([N+](=O)[O-])cc2ncn1Cc1ccccc1C(F)(F)F,25,-22,-7,51*,-13,7,8,22*,-2,12
Cc1cccc(C)c1NC(=O)C1(C)CCC(=O)N1c1cc(C(C)(C)C)nn1C (stereo not drawn),·,·,·,5,·,-9,·,·,·,·
O=C(CN1C(=O)NC(Cc2c[nH]c3ccccc23)C1=O)Nc1ccc(F)cc1F (stereo not drawn),11,-10,-9,17,·,-5,·,·,·,·
COc1ccc(C(=O)NNC(=S)NC(=O)c2ccc(OC)cc2)cc1,7,23,12,110*,0,81*,88*,89*,49*,47*
Cc1cc(C)n(-c2nc(NC(C)(C)C)nc(NC(C)(C)C)n2)n1,22,-8,6,4,-5,-4,·,·,·,·
Cc1cc(C)cc(-n2c(C)cc(/C=N/NC(=O)CSc3ncccn3)c2C)c1,4,-10,-18,45*,-4,27,50*,32*,55*,33*
